Screening results: PubChem, Sanford-Burnham Center for Chemical Genomics
Not all results are given here.
Apaf1 activ = activators of human Apaf-1 apoptosome, primary screen, biochemical, DEVD-Rh110 fluorescence, uHTS; Apoptotic protease-activating factor 1 (Homo sapiens), O14727; Apaf-1 apoptosome caspase-3 activation; hits give low values; activity change, negative = activation, % at 20 µM; 330,000 compounds, 0.31% hits; AID 489031, 2010;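 active = activity change at or below -40% at 20 µM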
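Material: biochemical Apaf-1 apoptosome reconstitution; Medium: 20 mM HEPES buffer, pH 7.5, containing CHAPS and BSA; Reagent: dATP, cytochrome c, and (Z-DEVD)2-Rh110 caspase-3 substrate; Times: 30 min preincubation, 50 min reaction, room temperature; Signal: Rh110 fluorescence, excitation 480 nm, emission 540 nm; Measure: Caspase-3 activity via Apaf-1.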
Rh110 act interf = Rh110 fluorescence interference by putative Apaf-1 activators, confirmation, artefact control for Apaf-1 activator project, biochemical, 20 µM. shares compounds with Apaf1 activ. quenched caspase reaction, Ex480/Em540. fluorescence interference (activity change), % at 20 µM, hits read low. 980 tested, under 10 active;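 active = mean activity change at or below -40% when tested at 20 µM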
Apaf-1 act conf = Apaf-1 activators, single-dose retest, confirmation, biochemical, fluorescence, DEVD-Rh110, 20 µM | shares compounds with Apaf1 activ | AID 504617, 2011 | reconstituted apoptosome caspase-3 activity; hits give low values | 980 compounds, 5% hits | activity change, negative = activation, % at 20 µM;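 active = mean activity change at or below -40%, meaning activation of 40% or more, at 20 µM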
Apaf1 act interf = fluorescence interference of Apaf-1 activator hits, dose response, artefact control for Apaf-1 activator project. shares compounds with Apaf1 activ. fluorescence interference counterscreen, Apaf-1 activator assay. EC50, µM. 55 tested, under 10 active. AID 588592, 2011; call rule not given here
Numbers stand for hits.

Screening CCc1ccc(OCC(=O)N/N=C2\CC(=O)c3ccccc32)cc1 returned Apaf1 activ inactive.
`O=C(CCS(=O)(=O)c1ccc(Br)cc1)Nc1cc(F)ccc1F` gave Apaf1 activ -129.1.
`COc1ccc(NC(=O)c2cc(-c3ccncc3)nc3ccc(Br)cc23)cc1OC` gave Apaf1 activ inactive.
For CC1(C)CC(=O)C(C=Nc2ccc(O)c(N=CC3=C(O)CC(C)(C)CC3=O)c2)=C(O)C1 the results were Apaf1 activ inactive.
Cc1ccc(C)n1-c1nn(S(=O)(=O)c2cccc3cccnc23)c2cccc(F)c12 was read as Apaf1 activ -40, Rh110 act interf inactive and Apaf-1 act conf inactive.
Screening Cc1ccccc1C(=O)N1CCC(n2nccc2NC(=O)CCOc2ccccc2)CC1 returned Apaf1 activ -187, Rh110 act interf inactive and Apaf-1 act conf inactive.
Cc1ccc(/C=N/NC(=O)CNC(=O)c2ccc(S(=O)(=O)N3CCCC3)cc2)o1 was read as Apaf1 activ -522, Rh110 act interf inactive and Apaf-1 act conf inactive.
`Cc1cccc(NC2=C(NCCO)C(=O)c3ccccc3C2=O)c1` gave Apaf1 activ inactive.
`O=C(NC1CC1)c1cc2ccccc2o1` gave Apaf1 activ -363, Rh110 act interf inactive and Apaf-1 act conf inactive.
COc1ccc(/C=N/NC(=O)c2ccc(CSc3nncn3C)cc2)cc1OC was read as Apaf1 activ -192, Rh110 act interf inactive and Apaf-1 act conf inactive.
`Cc1ccc(-n2c(N)c(C(=O)Nc3c(C)n(C)n(-c4ccccc4)c3=O)c3nc4ccccc4nc32)cc1C` gave Apaf1 activ inactive.
For COc1ccc(CNCC(O)(c2ccc(Cl)cc2)c2ccc(Cl)cc2)cc1OC the results were Apaf1 activ inactive.
For Cc1ccc(CN2C(=O)CCC2C(=O)NCC2CCCO2)cc1 (configuration not stated) the results were Apaf1 activ -88, Rh110 act interf inactive and Apaf-1 act conf inactive.
`COc1ccc(C2(c3ccc(OC)cc3)NC(=O)N(CC(=O)Nc3ccc(N4CCOCC4)cc3)C2=O)cc1` gave Apaf1 activ inactive.
CCN1CCCC1CNC(=O)c1cc2c(-c3ccc(Cl)cc3)nn(C)c2s1 (configuration not stated) was read as Apaf1 activ inactive.
`CN(C)C=Nc1ccc2nc3c(cc2c1)[nH]c1ccccc13` gave Apaf1 activ inactive.
For COc1ccc(C2CC(=O)Oc3c(C(CCN4CCCC(C)C4)c4ccc(N(C)C)cc4)c(OC)cc(OC)c32)cc1 (configuration not stated) the results were Apaf1 activ inactive.
`CN(C)c1cccc2c1c(NC(=O)c1ccc(F)cc1)nn2C` gave Apaf1 activ inactive.
Screening Cn1nc(-c2ccccn2)nc2c(=O)n(C)c(=O)nc1-2 returned Apaf1 activ inactive.
`CC(C)=CCC1=C(OCC(=O)O)C(=O)c2ccccc2C1=O` gave Apaf1 activ inactive.
`O=C(Cc1ccc(Br)cc1)Nc1ccccc1N1CCCC1` gave Apaf1 activ -65.5.
`CCOC(=O)C1=NNC2C(=O)N(C3CCCCC3)C(=O)C12` (configuration not stated) gave Apaf1 activ -79, Rh110 act interf inactive and Apaf-1 act conf inactive.
`Cc1ccc(C)c(S(=O)(=O)C(C#N)c2nc3ccccc3nc2N2CCCC2)c1` (configuration not stated) gave Apaf1 activ inactive.
CCOc1ccccc1CNC(=O)C1CCN(c2nnc(C)c3c(C)n(-c4ccc(C)cc4)nc23)CC1 was read as Apaf1 activ inactive.
`CCC1=NNc2cccc3c(OC)ccc1c23` gave Apaf1 activ inactive.
For COc1ccc(-c2sc3ccccc3c2-c2ccc(OCCN(C)C)cc2)cc1 the results were Apaf1 activ inactive.
For O=C(CNc1cccc2ccccc12)N/N=C/c1ccccn1 the results were Apaf1 activ inactive.
Cc1ccc(C(=O)NC(C)c2nc3ccccc3n2CC(=O)Nc2c(C)cc(C)cc2C)cc1 (configuration not stated) was read as Apaf1 activ -100.0.
`COc1ccc(-n2c3nc4ccccc4nc3c3c(=N)oc(C)nc32)cc1` gave Apaf1 activ inactive.
For CC(=O)Nc1ccc(N2CC(C)(C)C2=O)cc1 the results were Apaf1 activ -58, Rh110 act interf inactive and Apaf-1 act conf inactive.
Screening CCN1/C(=C/c2ccc3cc(C)ccc3[n+]2CC)Sc2ccc3sccc3c21 returned Apaf1 activ inactive.
For O=C1NC(=Nc2ccccc2)S/C1=C/c1cccs1 the results were Apaf1 activ -300, Rh110 act interf inactive and Apaf-1 act conf inactive.
C#CCOCCOCCOCCNc1nc(N2CCN(C(=O)CCCCCCCCCCNC(=O)Cn3cc(C[C@@H](C)O)nn3)CC2)nc(N2CCN(C(=O)CCCCCCCCCCNC(=O)[C@@H]([C@H](C)CC)n3cc(CCCCCN)nn3)CC2)n1 was read as Apaf1 activ inactive.
For NCCc1cnc[nH]1 the results were Apaf1 activ inactive.
COCCNc1nc2nonc2nc1N(C)Cc1cccc2cnccc12 was read as Apaf1 activ -346, Rh110 act interf inactive and Apaf-1 act conf inactive.
For FC(F)(F)c1cc(CCN2CCNC[C@H]2Cc2cccc3ccccc23)cc(C(F)(F)F)c1 the results were Apaf1 activ inactive.
CCOC(=O)c1cnc(-n2nc(C)cc2C)nc1NC1CCCCC1 was read as Apaf1 activ inactive.
Screening CCc1nnc(NC(=O)c2ccc(S(=O)(=O)N3CCCCC3)cc2)s1 returned Apaf1 activ inactive.
Screening Clc1cccc(CSc2nnc(-c3ccccn3)n2Cc2ccco2)c1 returned Apaf1 activ inactive.
For N#Cc1cccc(S(=O)(=O)N2CCN(c3ccnc4cc(Cl)ccc34)CC2)c1 the results were Apaf1 activ -135, Rh110 act interf inactive and Apaf-1 act conf inactive.
For COc1ccccc1CNC(=O)CN1C(=O)NC(c2ccccc2)(c2ccc(C)c(C)c2)C1=O (configuration not stated) the results were Apaf1 activ inactive.
Screening CN(Cc1ccccc1)C(=O)CN1C(=O)NC(C)(c2ccc(C(C)(C)C)cc2)C1=O (configuration not stated) returned Apaf1 activ inactive.
Screening C#CCOCCOCCOCCNc1nc(N2CCN(C(=O)CCCCCCCCCCNC(=O)[C@H](CCC(=O)O)n3cc(CCCCCN)nn3)CC2)nc(N2CCN(C(=O)CCCCCCCCCCNC(=O)[C@@H]([C@H](C)O)n3cc(C)nn3)CC2)n1 returned Apaf1 activ inactive.
`COc1ccc(N2CCCn3c2nc2c3c(=O)n(Cc3ccc(C)cc3)c(=O)n2C)c(OC)c1` gave Apaf1 activ -100.2, Rh110 act interf inactive and Apaf-1 act conf inactive.
CCCC(CCC)C(=O)O was read as Apaf1 activ inactive.
